The results in this text go back to ChEMBL document CHEMBL2062397, “N-heterocyclic dicarboxylic acids: broad-spectrum inhibitors of metallo-β-lactamases with co-antibacterial effect against antibiotic-resistant bacteria” (Bioorg Med Chem Lett, 2012).

Assay [1] can be described thus: Noncompetitive inhibition of CcrA using cezafolin as substrate incubated for 30 mins prior to substrate addition by Lineweaver-burk plot analysis. Put shortly: (§1)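 Purified CcrA (Bacteroides fragilis) or L1 (S. maltophilia), over-expressed. Cefazolin substrate at several concentrations, inhibitor concentration varied from 0. Enzyme and inhibitor preincubated 30 min. Run in 50 mM Tris pH 7.0 at 25 °C with UV–Vis spectrophotometric read-out. Inhibition mode from Lineweaver–Burk plots; Ki determined.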

The nature of assay [2]: Inhibition of L1 using cezafolin as substrate up to 50 uM incubated for 30 mins prior to substrate addition.
In assay [3] the test system is Escherichia coli BL21(DE3). The experiment in a line: Inhibition of CcrA in Escherichia coli BL21(DE3) assessed as reduction in cefazolin MIC for after 24 hrs by macrobroth dilution assay. The arrangement: scale not given: the % may be the effect or the level left. Put shortly: (§2)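 Macrobroth twofold antibiotic dilutions in Mueller–Hinton medium, tubes with or without inhibitor. Strains were E. coli BL21(DE3) carrying pMSZ02-CcrA, pET-26b-ImiS or pET26b-L1, and K. pneumoniae ATCC 700603. Incubated 37 °C for 24 h; MIC read. Duplicate.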

The subject of assay [4] is Escherichia coli BL21(DE3). As to the kind of experiment: Inhibition of Imis in Escherichia coli BL21(DE3) assessed as reduction in cefazolin MIC after 24 hrs by macrobroth dilution assay. Also noted: scale not given: the % may be the effect or the level left. Particulars: in the assay text read “imipenem” for “cefazolin”. Put shortly:
as §2

The test system of assay [5] is Escherichia coli BL21(DE3). The experiment in a line: Inhibition of L1 in Escherichia coli BL21(DE3) assessed as reduction in cefazolin MIC after 24 hrs by macrobroth dilution assay. In outline:
as §2

In a further assay the test system is Klebsiella pneumoniae. As to the kind of experiment: Inhibition of metallo-beta-lactamase in Klebsiella pneumoniae ATCC 700603 assessed as reduction in cefazolin MIC after 24 hrs by macrobroth dilution assay. In outline:
as §2

Assay [6] has as its system Staphylococcus aureus. As to the kind of experiment: Inhibition of metallo-beta-lactamase in methicillin-resistant Staphylococcus aureus isolate 1 assessed as reduction in cefazolin MIC after 24 hrs by macrobroth dilution assay. In outline: (§3)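 Macrobroth twofold dilution in Mueller–Hinton (MH) medium. Each tube held inhibitor stock plus antibiotic from a 1280 µg/ml stock, serially twofold diluted. Final inoculum was 5 × 10⁵ CFU/ml. MIC was read after 24 h at 37 °C, with inhibitor present or absent, in duplicate.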

Assay [7] relates to Staphylococcus aureus. As to the kind of experiment: Inhibition of metallo-beta-lactamase in methicillin-resistant Staphylococcus aureus isolate 1 assessed as reduction in vancomycin MIC after 24 hrs by macrobroth dilution assay. Put shortly: as §3
Assay [8] has as its system Staphylococcus aureus. The experiment in a line: Inhibition of metallo-beta-lactamase in methicillin-resistant Staphylococcus aureus isolate 2 assessed as reduction in cefazolin MIC after 24 hrs by macrobroth dilution assay. Put shortly:
as §3

The subject of assay [9] is Staphylococcus aureus. As to the kind of experiment: Inhibition of metallo-beta-lactamase in methicillin-resistant Staphylococcus aureus isolate 2 assessed as reduction in vancomycin MIC after 24 hrs by macrobroth dilution assay. In outline:
as §3

Assay [10] is described as follows: Noncompetitive inhibition of ImiS using imipenem as substrate incubated for 30 mins prior to substrate addition by Lineweaver-burk plot analysis.
Assay [11] can be described thus: Inhibition of CcrA using cezafolin as substrate up to 50 uM incubated for 30 mins prior to substrate addition.
Assay [12] in a line: Inhibition of ImiS using imipenem as substrate up to 50 uM incubated for 30 mins prior to substrate addition.
A short description of assay [13]: Competitive inhibition of CcrA using cezafolin as substrate incubated for 30 mins prior to substrate addition by Lineweaver-burk plot analysis. Put shortly: as §1
Assay [14] is described as follows: Competitive inhibition of L1 using cezafolin as substrate incubated for 30 mins prior to substrate addition by Lineweaver-burk plot analysis. In outline: as §1
Assay [15] in a line: Competitive inhibition of ImiS using imipenem as substrate incubated for 30 mins prior to substrate addition by Lineweaver-burk plot analysis.

pKi: −log10 of the molar value. Calls of active or inactive are those of the source. No cut-off for these calls is given here.

`S=c1[nH]nc(-c2ccncc2)s1`: the pKi is 5.23 in assay [1] and 5.17 in assay [10]. Further, the inhibition entry in assay [2] is “inactive”. Also, the Activity in [3] and in [4] was 50% throughout. Also, the result (in assay [5]; in the assay with Klebsiella pneumoniae; in the assay with Staphylococcus aureus [6]; in the assay with Staphylococcus aureus [7]; with Staphylococcus aureus [8]; in the assay with Staphylococcus aureus [9]) was inactive.
Consider `Sc1nnc(-c2ccncc2)[nH]1`, for which the inhibition result in assay [11], in assay [2] and in [12] was “inactive” each time. Also, the outcome (in [3]; in assay [4]; in assay [5]; in the assay on Klebsiella pneumoniae; in the assay on Staphylococcus aureus [6]; with Staphylococcus aureus [7]) was inactive. The result in the assay on Staphylococcus aureus [8] and in the assay on Staphylococcus aureus [9] was inactive.
As for `O=C(O)C1COC(C(=O)O)N1` (configuration not stated), the figures for the negative-log Ki (pKi) in assay [13] and in assay [14] were 5.96 and 5.72, respectively. For the same compound, the outcome (in [3]; in [5]; in the assay on Klebsiella pneumoniae) was Active. For the same compound, the result (in [4]; with Staphylococcus aureus [6]; in the assay on Staphylococcus aureus [7]; in the assay on Staphylococcus aureus [8]; in the assay with Staphylococcus aureus [9]) was inactive. For the same compound, the inhibition entry in assay [12] is “inactive”.
Consider `O=C(O)C1CCC(C(=O)O)N1` (configuration not stated), for which the pKi in assay [13] is 6.14; in assay [14] it was 6.16. The outcome (in [3]; in assay [5]; with Klebsiella pneumoniae) was Active. Further, the outcome (in assay [4]; in the assay on Staphylococcus aureus [6]; in the assay with Staphylococcus aureus [7]; with Staphylococcus aureus [8]; in the assay with Staphylococcus aureus [9]) was inactive. For the same compound, the inhibition result in assay [12] is “inactive”.
Regarding `Sc1nnc(-c2ccccn2)s1`, the pKi is 5.27 in [1] and 5.46 in assay [10]. Also, the inhibition entry in assay [2] is “inactive”. Also, the Activity in [3] and in assay [4] was 50% each time. In addition, the result (in assay [5]; in the assay on Klebsiella pneumoniae; in the assay with Staphylococcus aureus [6]; in the assay with Staphylococcus aureus [7]; in the assay on Staphylococcus aureus [8]; in the assay with Staphylococcus aureus [9]) was inactive.
Regarding `O=C(O)C1CSC(C(=O)O)N1` (configuration not stated) [TIDIACIC], the pKi in assay [13] is 6.19; in assay [14], 5.74; in assay [15], 5.15. The outcome (in [3]; in assay [4]; in [5]; in the assay on Klebsiella pneumoniae) was Active. The outcome with Staphylococcus aureus [6], in the assay on Staphylococcus aureus [7], in the assay with Staphylococcus aureus [8] and with Staphylococcus aureus [9] was inactive.
With `Sc1nnc(-c2ccccn2)[nH]1`, the inhibition result in assay [11], in assay [2] and in assay [12] was “inactive” in each case. Moreover, the result (in [3]; in assay [4]; in assay [5]; in the assay with Klebsiella pneumoniae; in the assay on Staphylococcus aureus [6]; with Staphylococcus aureus [7]) was inactive. The outcome in the assay with Staphylococcus aureus [8] and in the assay with Staphylococcus aureus [9] was inactive.
